Key:
[1] = biological target: Protease (Human immunodeficiency virus 1, UniProt Q9YQ12); assay: Inhibition of HIV-1 protease by fluorometric assay
How it was run: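 Run by a previously published protease assay protocol, with inhibitory potency reported as the inhibition constant Ki.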

[2] = tested on: Human immunodeficiency virus 1; assay: Antiviral activity against HIV-1 LAI infected in MT-2 cells measured after 7 days by MTT assay; assay type: functional, organism-based; conditions: Human immunodeficiency virus 1, LAI, MT2, 168 h

Sequence of Protease (Q9YQ12 whole entry): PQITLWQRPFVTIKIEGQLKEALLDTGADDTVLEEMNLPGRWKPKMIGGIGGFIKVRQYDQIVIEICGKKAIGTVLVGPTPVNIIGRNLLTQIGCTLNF

Structure (SMILES): COc1ccc(S(=O)(=O)N(CC(C)C)C[C@@H](O)[C@H](Cc2ccccc2)NC(=O)c2cc(C)cc(C(=O)N(C)Cc3nc(C)oc3C)c2)cc1
- Ki [1]: 0.21 nM
- IC50 [2]: 31 nM

Structure (SMILES): CCCN(C)C(=O)c1cccc(C(=O)N[C@@H](Cc2ccccc2)[C@H](O)CN(CC(C)C)S(=O)(=O)c2ccc(OC)cc2)c1
- Ki [1]: 5.1 nM

Structure (SMILES): COC[C@H]1C[C@H](O)CN1C(=O)c1cccc(C(=O)N[C@@H](Cc2ccccc2)[C@H](O)CN(CC(C)C)S(=O)(=O)c2ccc(OC)cc2)c1
- Ki [1]: 0.27 nM
- IC50 [2]: 389 nM

Structure (SMILES): COc1ccc(S(=O)(=O)N(CC(C)C)C[C@@H](O)[C@H](Cc2ccccc2)NC(=O)c2cccc(C(=O)N(C)Cc3nc(C)oc3C)c2)cc1
- Ki [1]: 0.17 nM
- IC50 [2]: 14 nM

Structure (SMILES): CCCN(CCC)C(=O)c1cccc(C(=O)N[C@@H](Cc2ccccc2)[C@H](O)CN(CC(C)C)S(=O)(=O)c2ccc(OC)cc2)c1
- Ki [1]: 12.4 nM
- IC50 [2]: > 1000 nM

Structure (SMILES): COc1ccc(S(=O)(=O)N(CC(C)C)C[C@@H](O)[C@H](Cc2ccccc2)NC(=O)c2cccc(C(=O)N3CCN(C)CC3)c2)cc1
- Ki [1]: 0.54 nM
- IC50 [2]: 45 nM

Structure (SMILES): CCCN(C)C(=O)c1cc(NC)cc(C(=O)N[C@@H](Cc2ccccc2)[C@H](O)CN(CC(C)C)S(=O)(=O)c2ccc(OC)cc2)c1
- Ki [1]: 158 nM

Structure (SMILES): COC[C@@H]1C[C@H](O)CN1C(=O)c1cccc(C(=O)N[C@@H](Cc2ccccc2)[C@H](O)CN(CC(C)C)S(=O)(=O)c2ccc(OC)cc2)c1
- Ki [1]: 1.5 nM
- IC50 [2]: > 1000 nM

Structure (SMILES): COC[C@H]1C[C@@H](O)CN1C(=O)c1cccc(C(=O)N[C@@H](Cc2ccccc2)[C@H](O)CN(CC(C)C)S(=O)(=O)c2ccc(OC)cc2)c1
- Ki [1]: 0.27 nM
- IC50 [2]: 190 nM

Structure (SMILES): COCc1coc(CN(C)C(=O)c2cccc(C(=O)N[C@@H](Cc3ccccc3)[C@H](O)CN(CC(C)C)S(=O)(=O)c3ccc(OC)cc3)c2)n1
- Ki [1]: 0.31 nM
- IC50 [2]: 25 nM

Structure (SMILES): CCCNC(=O)c1cccc(C(=O)N[C@@H](Cc2ccccc2)[C@H](O)CN(CC(C)C)S(=O)(=O)c2ccc(OC)cc2)c1
- Ki [1]: 25.1 nM

Structure (SMILES): COc1ccc(S(=O)(=O)N(CC(C)C)C[C@@H](O)[C@H](Cc2ccccc2)NC(=O)c2cccc(C(=O)N3CCOCC3)c2)cc1
- Ki [1]: 0.42 nM
- IC50 [2]: 25 nM

Structure (SMILES): Cc1coc(CN(C)C(=O)c2cccc(C(=O)N[C@@H](Cc3ccccc3)[C@H](O)CN(CC(C)C)S(=O)(=O)c3ccc(CO)cc3)c2)n1
- Ki [1]: 0.63 nM

Structure (SMILES): CCCN(C)C(=O)c1cc(OC)cc(C(=O)N[C@@H](Cc2ccccc2)[C@H](O)CN(CC(C)C)S(=O)(=O)c2ccc(OC)cc2)c1
- Ki [1]: 20.4 nM

Structure (SMILES): COC[C@@H]1C[C@@H](O)CN1C(=O)c1cccc(C(=O)N[C@@H](Cc2ccccc2)[C@H](O)CN(CC(C)C)S(=O)(=O)c2ccc(OC)cc2)c1
- Ki [1]: 2.85 nM
- IC50 [2]: 178 nM

From ChEMBL document CHEMBL3627614, “Structure-based design, synthesis, X-ray studies, and biological evaluation of novel HIV-1 protease inhibitors containing isophthalamide-derived P2-ligands” (Bioorg Med Chem Lett, 2015)
